Data from ChEMBL document CHEMBL3232922, “Discovery and SAR of 6-alkyl-2,4-diaminopyrimidines as histamine H₄ receptor antagonists” (J Med Chem, 2014).
Calls of active or inactive are those of the source. The calls are words filed in the database; no cut-off is given here.

How the values were obtained:
[1] = AUC in beagle dog at 2 mg/kg, iv; format: ADME, organism-based, Canis lupus familiaris, Plasma; design: dose 2 mg/kg, route intravenous; conditions: beagle, plasma
Cytochrome P450 2C9 = Cytochrome P450 2C9 (Homo sapiens, UniProt P11712); experiment: Inhibition of CYP2C9 (unknown origin) at 50 to 100 uM; format: ADME
Sequence of Cytochrome P450 2C9 (P11712 whole entry): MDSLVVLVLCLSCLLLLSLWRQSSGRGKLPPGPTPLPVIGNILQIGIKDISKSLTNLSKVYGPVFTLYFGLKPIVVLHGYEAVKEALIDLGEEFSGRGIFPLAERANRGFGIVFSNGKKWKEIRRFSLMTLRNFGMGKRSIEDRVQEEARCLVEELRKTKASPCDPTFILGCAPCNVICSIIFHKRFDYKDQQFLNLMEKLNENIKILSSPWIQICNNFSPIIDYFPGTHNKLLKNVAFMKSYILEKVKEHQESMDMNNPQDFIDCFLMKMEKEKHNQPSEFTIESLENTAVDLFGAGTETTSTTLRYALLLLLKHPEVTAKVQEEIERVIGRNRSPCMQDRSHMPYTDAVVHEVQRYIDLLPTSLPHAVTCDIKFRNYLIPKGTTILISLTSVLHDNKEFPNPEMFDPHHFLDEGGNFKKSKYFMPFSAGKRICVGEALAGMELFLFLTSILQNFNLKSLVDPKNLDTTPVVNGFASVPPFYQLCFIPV

[2] = molecular target: Voltage-gated inwardly rectifying potassium channel KCNH2 (Homo sapiens, UniProt Q12809); experiment: Inhibition of human ERG channel transfected in HEK293 cells assessed as reduction in delayed rectifier current by patch clamp assay; format: cell-based
Sequence of Voltage-gated inwardly rectifying potassium channel KCNH2 (Q12809 whole entry): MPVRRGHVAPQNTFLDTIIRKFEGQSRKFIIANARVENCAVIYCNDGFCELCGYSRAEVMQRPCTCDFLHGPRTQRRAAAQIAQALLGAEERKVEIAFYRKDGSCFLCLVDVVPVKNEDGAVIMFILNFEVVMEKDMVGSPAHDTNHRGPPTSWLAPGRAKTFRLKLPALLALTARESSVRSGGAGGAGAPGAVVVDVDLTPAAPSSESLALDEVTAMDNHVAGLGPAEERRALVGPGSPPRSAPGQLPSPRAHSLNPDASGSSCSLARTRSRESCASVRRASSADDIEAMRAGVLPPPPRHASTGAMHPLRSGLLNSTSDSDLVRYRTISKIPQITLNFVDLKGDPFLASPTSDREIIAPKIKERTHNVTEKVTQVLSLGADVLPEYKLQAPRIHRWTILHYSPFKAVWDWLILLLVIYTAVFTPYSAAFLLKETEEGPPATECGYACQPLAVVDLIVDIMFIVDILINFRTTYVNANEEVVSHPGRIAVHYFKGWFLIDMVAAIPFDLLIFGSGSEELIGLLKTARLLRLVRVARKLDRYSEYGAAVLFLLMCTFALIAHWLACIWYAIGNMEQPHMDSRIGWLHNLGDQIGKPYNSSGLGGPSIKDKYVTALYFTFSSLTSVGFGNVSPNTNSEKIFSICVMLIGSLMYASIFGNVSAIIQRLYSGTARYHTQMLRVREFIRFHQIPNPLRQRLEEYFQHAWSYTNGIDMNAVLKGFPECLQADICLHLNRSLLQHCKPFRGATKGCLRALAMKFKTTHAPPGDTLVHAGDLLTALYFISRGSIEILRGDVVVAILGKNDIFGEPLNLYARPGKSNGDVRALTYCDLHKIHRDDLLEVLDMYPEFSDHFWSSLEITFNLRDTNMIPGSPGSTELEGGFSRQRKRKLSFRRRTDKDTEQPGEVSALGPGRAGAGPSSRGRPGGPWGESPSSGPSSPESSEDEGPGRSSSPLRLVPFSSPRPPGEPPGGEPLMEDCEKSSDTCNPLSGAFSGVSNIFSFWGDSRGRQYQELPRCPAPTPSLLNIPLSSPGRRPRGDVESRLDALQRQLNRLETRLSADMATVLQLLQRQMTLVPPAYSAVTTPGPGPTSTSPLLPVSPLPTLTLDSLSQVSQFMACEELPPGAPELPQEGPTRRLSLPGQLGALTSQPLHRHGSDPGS
Procedure, shortened: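 The delayed rectifier current (IKr) was recorded in hERG-transfected HEK293 cells with the compound at 3 μM.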

[3] = Tmax in Sprague-Dawley rat at 500 mg/kg, po; format: ADME, organism-based; design: dose 500 mg/kg, route oral; conditions: in vivo
[4] = Half life in beagle dog at 2 mg/kg, iv; format: ADME, organism-based, Canis lupus familiaris; design: dose 2 mg/kg, route intravenous; conditions: in vivo
[5] = Half life in Balb/c mouse at 2 mg/kg, iv; format: ADME, organism-based; design: dose 2 mg/kg, route intravenous; conditions: in vivo
[6] = Half life in Sprague-Dawley rat at 200 mg/kg, po; format: ADME, organism-based; design: dose 200 mg/kg, route oral; conditions: in vivo
[7] = Tmax in Sprague-Dawley rat at 10 mg/kg, po; format: ADME, organism-based; design: dose 10 mg/kg, route oral; conditions: in vivo
Histamine H3 receptor = Histamine H3 receptor (Homo sapiens, UniProt Q9Y5N1); experiment: Displacement of [3H]N-alpha-methylhistamine from human recombinant histamine H3 receptor expressed in SK-N-MC cells after 45 mins by competition binding analysis; format: cell-based
Sequence of Histamine H3 receptor (Q9Y5N1 whole entry): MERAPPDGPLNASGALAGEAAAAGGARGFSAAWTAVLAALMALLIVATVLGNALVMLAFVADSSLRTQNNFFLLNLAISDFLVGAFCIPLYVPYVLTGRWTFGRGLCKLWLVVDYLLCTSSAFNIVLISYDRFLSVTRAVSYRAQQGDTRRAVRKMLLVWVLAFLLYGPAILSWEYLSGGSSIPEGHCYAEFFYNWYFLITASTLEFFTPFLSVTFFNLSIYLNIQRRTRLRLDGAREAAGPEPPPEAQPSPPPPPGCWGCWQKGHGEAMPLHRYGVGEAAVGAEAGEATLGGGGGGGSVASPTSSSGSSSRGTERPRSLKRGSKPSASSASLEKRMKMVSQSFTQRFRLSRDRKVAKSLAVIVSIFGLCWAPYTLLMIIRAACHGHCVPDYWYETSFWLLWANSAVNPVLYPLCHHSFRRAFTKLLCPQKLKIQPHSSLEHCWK

[8] = AUC in Balb/c mouse at 5 mg/kg, po; format: ADME, organism-based; design: dose 5 mg/kg, route oral; conditions: plasma
[9] = AUC in Sprague-Dawley rat at 200 mg/kg, po; format: ADME, organism-based; design: dose 200 mg/kg, route oral; conditions: plasma
[10] = Ratio of drug level in liver to plasma in mouse at 5 mg/kg, po administered as single dose […] by LC-MS/MS analysis; format: ADME, organism-based; design: dose 5 mg/kg, route oral
[11] = Ratio of drug level in brain to plasma in mouse at 5 mg/kg, po administered as single dose […] by LC-MS/MS analysis; format: ADME, organism-based; design: dose 5 mg/kg, route oral; conditions: brain and plasma
[12] = AUC in Sprague-Dawley rat at 500 mg/kg, po; format: ADME, organism-based; design: dose 500 mg/kg, route oral; conditions: plasma
[13] = Half life in Sprague-Dawley rat at 2 mg/kg, iv; format: ADME, organism-based; design: dose 2 mg/kg, route intravenous; conditions: Sprague-Dawley, in vivo
[14] = Clearance in Balb/c mouse at 2 mg/kg, iv; format: ADME, organism-based; design: dose 2 mg/kg, route intravenous; conditions: in vivo
[15] = Binding affinity to monkey histamine H4 receptor; design: species or system Macaca mulatta
[16] = Oral bioavailability in Sprague-Dawley rat at 50 mg/kg; format: ADME, organism-based; conditions: in vivo
Histamine H4 receptor [17] = molecular target: Histamine H4 receptor (Homo sapiens, UniProt Q9H3N8); experiment: Agonist activity at human H4 receptor
Sequence of Histamine H4 receptor (Homo sapiens, UniProt Q9H3N8) (Q9H3N8 whole entry): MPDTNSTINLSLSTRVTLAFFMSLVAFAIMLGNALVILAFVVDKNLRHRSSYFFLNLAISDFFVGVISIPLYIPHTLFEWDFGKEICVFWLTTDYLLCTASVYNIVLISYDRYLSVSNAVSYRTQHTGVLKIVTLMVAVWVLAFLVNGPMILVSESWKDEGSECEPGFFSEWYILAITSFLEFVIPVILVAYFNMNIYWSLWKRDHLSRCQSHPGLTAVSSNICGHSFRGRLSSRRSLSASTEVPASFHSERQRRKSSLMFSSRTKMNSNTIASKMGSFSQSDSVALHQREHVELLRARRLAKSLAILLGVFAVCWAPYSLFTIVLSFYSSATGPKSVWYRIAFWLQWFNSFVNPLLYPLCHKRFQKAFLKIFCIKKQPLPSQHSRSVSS

[18] = Half life in rat at 2 mg/kg, iv; format: ADME, organism-based; design: dose 2 mg/kg, route intravenous; conditions: in vivo
[19] = AUC in beagle dog at 10 mg/kg, po; format: ADME, organism-based, Canis lupus familiaris; design: dose 10 mg/kg, route oral; conditions: plasma
[20] = Tmax in beagle dog at 10 mg/kg, po; format: ADME, organism-based, Canis lupus familiaris; design: dose 10 mg/kg, route oral; conditions: in vivo
[21] = Oral bioavailability in Balb/c mouse at 20 mg/kg; format: ADME, organism-based; conditions: in vivo
[22] = AUC in Sprague-Dawley rat at 10 mg/kg, po; format: ADME, organism-based; design: dose 10 mg/kg, route oral; conditions: plasma
[23] = Clearance in rat at 2 mg/kg, iv; format: ADME, organism-based; design: dose 2 mg/kg, route intravenous; conditions: in vivo
[24] = Initial plasma concentration in beagle dog at 2 mg/kg, iv; format: ADME, organism-based, Canis lupus familiaris; design: dose 2 mg/kg, route intravenous
[25] = Toxicity in rabbit purkinje fibers; format: tissue-based, Oryctolagus cuniculus, Purkinje fiber; conditions: ex_vivo
[26] = Fraction unbound in mouse plasma; format: ADME, cell-free
[27] = Oral bioavailability in rat at 10 mg/kg; format: ADME, organism-based; conditions: in vivo
[28] = Clearance in Sprague-Dawley rat at 2 mg/kg, iv; format: ADME, organism-based; design: dose 2 mg/kg, route intravenous; conditions: Sprague-Dawley, in vivo
Mus musculus = experiment: Antiinflammatory activity in po dosed Balb/c mouse assessed as inhibition of LPS-induced TNF-alpha release at plasma concentration of 5.7 nM administered 30 mins prior to LPS challenge measured after 2 hrs by ELISA; format: functional, organism-based
[29] = AUC in Balb/c mouse at 2 mg/kg, iv; format: ADME, organism-based; design: dose 2 mg/kg, route intravenous; conditions: plasma
[30] = Volume of distribution at steady state in Sprague-Dawley rat at 2 mg/kg, iv; format: ADME, organism-based; design: dose 2 mg/kg, route intravenous; conditions: Sprague-Dawley, in vivo, read-out: Vdss
[31] = Initial plasma concentration in Balb/c mouse at 2 mg/kg, iv; format: ADME, organism-based; design: dose 2 mg/kg, route intravenous
Histamine H4 receptor [32] = molecular target: Histamine H4 receptor (Rattus norvegicus, UniProt Q91ZY1); experiment: Displacement of [3H]histamine from rat histamine H4 receptor expressed in SK-N-MC cells after 45 mins by competition binding analysis; format: cell-based
Sequence of Histamine H4 receptor (Rattus norvegicus, UniProt Q91ZY1) (Q91ZY1 whole entry): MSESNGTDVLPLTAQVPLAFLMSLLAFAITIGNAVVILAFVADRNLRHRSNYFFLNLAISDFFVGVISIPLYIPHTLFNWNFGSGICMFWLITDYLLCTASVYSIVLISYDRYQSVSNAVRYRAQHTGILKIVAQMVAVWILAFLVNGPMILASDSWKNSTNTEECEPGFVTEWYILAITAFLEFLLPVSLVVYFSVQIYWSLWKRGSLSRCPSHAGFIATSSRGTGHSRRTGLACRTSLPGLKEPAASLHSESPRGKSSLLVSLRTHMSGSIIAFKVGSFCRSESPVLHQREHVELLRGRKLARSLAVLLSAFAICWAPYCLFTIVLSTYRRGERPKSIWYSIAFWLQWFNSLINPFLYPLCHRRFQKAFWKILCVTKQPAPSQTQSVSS
Procedure, shortened: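 Transfected cells expressing the H4 receptor, competition against [3H]histamine. Ki is the geometric mean of at least three independent determinations (each in triplicate), calculated by the Cheng–Prusoff equation.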

Cytochrome P450 1A2 = molecular target: T1, Cytochrome P450 1A2 (Homo sapiens, UniProt P05177); experiment: Inhibition of CYP1A2 (unknown origin) at 50 to 100 uM; format: ADME
T1 sequence (P05177 whole entry): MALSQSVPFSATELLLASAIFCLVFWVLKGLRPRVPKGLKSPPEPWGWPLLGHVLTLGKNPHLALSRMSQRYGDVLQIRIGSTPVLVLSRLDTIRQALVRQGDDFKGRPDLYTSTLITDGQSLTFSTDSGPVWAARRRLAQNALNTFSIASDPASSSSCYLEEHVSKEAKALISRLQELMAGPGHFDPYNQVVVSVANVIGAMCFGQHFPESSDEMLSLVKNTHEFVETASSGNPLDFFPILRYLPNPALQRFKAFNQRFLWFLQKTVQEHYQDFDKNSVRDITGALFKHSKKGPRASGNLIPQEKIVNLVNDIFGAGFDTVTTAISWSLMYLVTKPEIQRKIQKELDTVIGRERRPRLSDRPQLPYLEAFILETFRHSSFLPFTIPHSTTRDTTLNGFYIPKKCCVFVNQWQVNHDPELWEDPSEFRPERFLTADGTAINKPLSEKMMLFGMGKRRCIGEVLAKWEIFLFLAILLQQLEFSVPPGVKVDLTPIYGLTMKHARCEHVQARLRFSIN

[33] = Cmax in Balb/c mouse at 20 mg/kg, po; format: ADME, organism-based; design: dose 20 mg/kg, route oral; conditions: in vivo
[34] = Cmax in Sprague-Dawley rat at 200 mg/kg, po; format: ADME, organism-based; design: dose 200 mg/kg, route oral; conditions: in vivo
Histamine H4 receptor [35] = molecular target: T2, Histamine H4 receptor (Mus musculus, UniProt Q91ZY2); experiment: Antagonist activity at mouse histamine H4 receptor expressed in SK-N-MC cells assessed as reduction of histamine-induced inhibition of cAMP-mediated beta-galactosidase reporter gene activity treated 10 mins prior to histamine challenge by microplate reader analysis; format: functional, cell-based; conditions: read-out: pA2 (converted)
T2 sequence (Q91ZY2 whole entry): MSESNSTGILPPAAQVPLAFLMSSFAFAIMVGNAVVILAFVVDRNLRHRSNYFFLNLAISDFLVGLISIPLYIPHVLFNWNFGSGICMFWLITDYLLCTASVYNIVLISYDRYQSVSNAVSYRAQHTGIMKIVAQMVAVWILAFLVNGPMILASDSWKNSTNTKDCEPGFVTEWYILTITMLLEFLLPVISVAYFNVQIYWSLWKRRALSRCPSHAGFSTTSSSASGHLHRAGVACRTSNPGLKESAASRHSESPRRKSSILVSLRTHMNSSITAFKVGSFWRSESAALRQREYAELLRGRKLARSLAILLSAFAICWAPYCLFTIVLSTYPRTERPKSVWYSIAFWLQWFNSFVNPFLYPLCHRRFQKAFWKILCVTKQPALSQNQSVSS

[36] = AUC in Balb/c mouse at 20 mg/kg, po; format: ADME, organism-based; design: dose 20 mg/kg, route oral; conditions: plasma
[37] = Half life in human liver microsomes; format: ADME

## CC(C)c1cc(N2CC[C@@H](N)C2)nc(N)n1 [JNJ-39758979]
[1]
  AUC: 6.7 µM·h
Cytochrome P450 2C9
  inhibition (INH): Not Active
[2]
  INH: > 10 µM
[3]
  Tmax: 8 h
[4]
  half-life: 10.2 h
[5]
  half-life: 7.8 h
[6]
  half-life: 6.16 h
[7]
  Tmax: 2 h
Histamine H3 receptor
  Ki: 1040 nM
[8]
  AUC: 9.69 µM·h
[9]
  AUC: 71.2 µM·h
[10]
  Kp: 23.2
[11]
  Kp: 22.7
[12]
  AUC: 184 µM·h
[13]
  half-life: 2.1 h
[14]
  clearance: 40 mL/min/kg
[15]
  Ki: 25 nM
[16]
  bioavailability: 38%
Histamine H4 receptor [17]
  EC50: > 10000 nM
[18]
  half-life: 2.1 h
[19]
  AUC: 31.6 µM·h
[20]
  Tmax: 0.8 h
[21]
  bioavailability: 75%
[22]
  AUC: 2.43 µM·h
[23]
  clearance: 36.7 mL/min/kg
[24]
  C0: 4.22 µM
[25]
  Activity: Non-toxic
[26]
  fraction unbound: 0.76
[27]
  bioavailability: 36%
[28]
  clearance: 91.7 mL/min/kg
Mus musculus
  inhibition: Active
[29]
  AUC: 3.27 µM·h
[30]
  Vd: 19.9 L/kg
[31]
  C0: 1.02 µM
Histamine H4 receptor [32]
  Ki: 188 nM
Cytochrome P450 1A2
  inhibition (INH): Not Active
[33]
  Cmax: 5.03 µM
[34]
  Cmax: 4.91 µM
Histamine H4 receptor [35]
  Kb: 5.01 nM
[36]
  AUC: 24.6 µM·h
[37]
  half-life: > 2 h
